The values that follow come from ChEMBL document CHEMBL1124210, “Synthesis and biological activity of some transition-state inhibitors of human renin” (J Med Chem, 1988).

*1 amine or outer side, *2 acyl side, *3 side chain or, on linkers, in order; H or OH if unused. Where a SMILES comes first, the peptide text is derived from it. [ ]: non-standard residue; d: D form. The star is where a group is joined. ξ: configuration not given here. LeuΨ(ξCHOHCH2)Val = CC(C)C[C@H](N[*:1])C(O)C[C@H](C(=O)[*:2])C(C)C; Boc = CC(C)(C)OC(=O)*; Piv = CC(C)(C)C(=O)*

For one experiment, the target named is T1, Renin (Homo sapiens, UniProt P00797).
T1 sequence (P00797 whole entry): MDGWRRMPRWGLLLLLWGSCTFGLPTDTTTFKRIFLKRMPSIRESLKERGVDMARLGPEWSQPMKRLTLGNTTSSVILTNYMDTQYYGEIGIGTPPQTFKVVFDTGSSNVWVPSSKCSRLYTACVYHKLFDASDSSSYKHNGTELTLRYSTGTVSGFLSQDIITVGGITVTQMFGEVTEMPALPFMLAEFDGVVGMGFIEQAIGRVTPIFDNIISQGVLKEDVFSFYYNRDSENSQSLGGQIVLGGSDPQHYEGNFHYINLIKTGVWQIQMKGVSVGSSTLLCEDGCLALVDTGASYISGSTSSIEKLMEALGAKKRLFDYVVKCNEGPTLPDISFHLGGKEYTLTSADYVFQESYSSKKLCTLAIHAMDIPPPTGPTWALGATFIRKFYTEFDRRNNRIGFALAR
In words: In vitro inhibition of purified Human kidney renin (250 pg/mL) incubated with angiotensinogen at pH 7.2. Put shortly:
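Purified human kidney renin at 250 pg/mL, incubated at 37 °C with human angiotensinogen at pH 7.2.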

The target in a further experiment is T2, Cathepsin D (Bos taurus, UniProt P80209).
T2 sequence (P80209 whole entry): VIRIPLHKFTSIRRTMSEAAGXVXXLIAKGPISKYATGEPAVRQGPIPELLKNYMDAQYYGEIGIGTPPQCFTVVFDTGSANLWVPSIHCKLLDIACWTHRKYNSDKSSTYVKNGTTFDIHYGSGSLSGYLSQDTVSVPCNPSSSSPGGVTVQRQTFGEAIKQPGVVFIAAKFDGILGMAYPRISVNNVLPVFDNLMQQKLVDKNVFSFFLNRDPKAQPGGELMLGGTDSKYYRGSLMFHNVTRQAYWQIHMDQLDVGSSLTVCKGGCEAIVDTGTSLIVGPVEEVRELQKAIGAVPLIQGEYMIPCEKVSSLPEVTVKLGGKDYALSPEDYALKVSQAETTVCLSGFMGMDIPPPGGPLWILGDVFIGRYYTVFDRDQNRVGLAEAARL
In words: In vitro inhibition of bovine cathepsin D.

Experiment [1] concerns Monkey. In words: Reduction of blood pressure measured 60 min after administration of compound(dose 10mg/kg, po). Format: functional. Put shortly:
(§1)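 Salt-depleted marmosets given a single intravenous or oral dose. Blood pressure change recorded in mmHg at 30, 60 and 120 min after dosing.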

The subject of experiment [2] is Monkey. In words: Reduction of blood pressure measured 60 min after administration of compound(dose 1 mg/kg, iv). Format: functional. The gist of the method:
as §1

Experiment [3] concerns Monkey. Briefly: Reduction of blood pressure measured 60 min after administration of compound(dose 1 mg/kg, p.o.). Format: functional. The note with it: route oral. Put shortly: as §1
In experiment [4] the test system is Monkey. Briefly: Reduction of blood pressure measured 60 min after administration of compound(dose 3 mg/kg, po). Format: functional. Put shortly:
as §1

Experiment [5] has as its system Monkey. In words: Reduction of blood pressure measured 120 min after administration of compound(dose 0.1 mg/kg, iv). The class given is functional. Put shortly: as §1
For experiment [6], the system named is Monkey. Briefly: Reduction of blood pressure measured 120 min after administration of compound(dose 10 mg/kg, po). The class given is functional. The gist of the method: as §1
Experiment [7] has as its system Monkey. Briefly: Reduction of blood pressure measured 120 min after administration of compound(dose 1 mg/kg, iv). The class given is functional. The gist of the method: as §1
Experiment [8] deals with Monkey. Briefly: Reduction of blood pressure measured 120 min after administration of compound(dose 1 mg/kg, p.o.). Format: functional. As to conditions: route oral. Put shortly: as §1
Experiment [9] deals with Monkey. In words: Reduction of blood pressure measured 120 min after administration of compound(dose 3 mg/kg, po). The class given is functional. Put shortly: as §1
Experiment [10] concerns Monkey. Briefly: Reduction of blood pressure measured 30 min after administration of compound(dose 0.1 mg/kg, iv). Format: functional. The gist of the method:
as §1

The subject of experiment [11] is Monkey. In words: Reduction of blood pressure measured 30 min after administration of compound(dose 10mg/kg, po). The class given is functional. The gist of the method: as §1
Experiment [12] concerns Monkey. Briefly: Reduction of blood pressure measured 30 min after administration of compound(dose 1 mg/kg, iv). Format: functional. The gist of the method:
as §1

Experiment [13] deals with Monkey. In words: Reduction of blood pressure measured 30 min after administration of compound(dose 1 mg/kg, p.o.). Format: functional. As to conditions: route oral. Put shortly:
as §1

In experiment [14] the test system is Monkey. Briefly: Reduction of blood pressure measured 30 min after administration of compound(dose 3mg/kg, po). The class given is functional. Put shortly:
as §1

The test system of experiment [15] is Monkey. Briefly: Reduction of blood pressure measured 60 min after administration of compound(dose 0.1 mg/kg, iv). The class given is functional. Put shortly:
as §1

The molecule `CC[C@H](C)[C@H](NC(=O)[C@@H](CC(O)[C@H](CC(C)C)NC(=O)[C@H](Cc1cnc[nH]1)NC(=O)C(C)(OC(=O)C(C)(C)C)c1ccccc1)C(C)C)C(=O)N[C@@H](Cc1cnc[nH]1)C(N)=O` (stereo not given in full) showed an IC50 against Renin of 20 nM.

With `CCCCNC(=O)[C@@H](CC(O)[C@H](CC1CCCCC1)NC(=O)[C@H](Cc1c[nH]cn1)NC(=O)C(Cc1ccccc1)CS(=O)(=O)C(C)(C)C)C(C)C` (stereo in doubt; 8i), half-maximal inhibition on Cathepsin D (IC50) required 3.2 µM. In addition, the Delta blood pressure was -23 mmHg in the experiment with Monkey [1]; -13 mmHg in the experiment on Monkey [2]; -5 mmHg with Monkey [3]; -10 mmHg in the experiment on Monkey [4]; -1 mmHg in the experiment with Monkey [5]; -23 mmHg with Monkey [6]. Also, the Delta blood pressure in the experiment on Monkey [7] is given as -12 mmHg; with Monkey [8] it was -6 mmHg; with Monkey [9], -8 mmHg; in the experiment on Monkey [10] it was -13 mmHg; with Monkey [11], -18 mmHg; in the experiment on Monkey [12] it was -17 mmHg. The Delta blood pressure in the experiment with Monkey [13] is 0 mmHg; with Monkey [14] it was -6 mmHg; with Monkey [15], -5 mmHg.

Take `CCCCNC(=O)[C@@H](CC(O)[C@H](CC1CCCCC1)NC(=O)[C@H](Cc1c[nH]cn1)NC(=O)C(C)(OC(=O)C(C)(C)C)c1ccccc1)C(C)C` (stereo not given in full): the midpoint of inhibition on Renin, the IC50, lay at 7 nM.

Molecule `CC[C@H](C)[C@H](NC(=O)[C@@H](CC(O)[C@H](CC(C)C)NC(=O)[C@H](Cc1cnc[nH]1)NC(=O)[C@H](Cc1ccccc1)NC(=O)OC(C)(C)C)C(C)C)C(=O)N[C@@H](Cc1cnc[nH]1)C(N)=O` (stereo not given in full) (Boc-FH[LeuΨ(ξCHOHCH2)Val]IH-NH2) had an IC50 against Renin of 15 nM.

`CCCCNC(=O)[C@@H](CC(O)[C@H](CC(C)C)NC(=O)[C@H](Cc1cnc[nH]1)NC(=O)C(C)(OC(=O)C(C)(C)C)c1ccccc1)C(C)C` (stereo not given in full) registered an IC50 on Renin of 20 nM.

Molecule `CCCCNC(=O)[C@@H](CC(O)[C@H](CC1CCCCC1)NC(=O)[C@H](Cc1c[nH]cn1)NC(=O)[C@H](Cc1ccccc1)C[S+]([O-])C(C)(C)C)C(C)C` (stereo not given in full) showed an IC50 on Renin of 2 nM.

Take `CC[C@H](C)[C@H](NC(=O)[C@@H](CC(O)[C@H](CC(C)C)NC(=O)[C@H](Cc1c[nH]cn1)NC(=O)[C@H](Cc1ccccc1)NC(=O)C(C)(C)C)C(C)C)C(=O)N[C@@H](Cc1c[nH]cn1)C(N)=O` (stereo not given in full) (Piv-FH[LeuΨ(ξCHOHCH2)Val]IH-NH2): on Renin, the IC50 was determined as 20 nM.

In the case of `CCCCNC(=O)[C@@H](CC(O)[C@H](CC1CCCCC1)NC(=O)[C@H](Cc1c[nH]cn1)NC(=O)C(CC(=O)C(C)(C)C)Cc1ccccc1)C(C)C` (stereo not given in full), the IC50 against Renin was 6 nM.

In the case of `CCCCNC(=O)[C@@H](CC(O)[C@H](CC1CCCCC1)NC(=O)[C@H](Cc1cnc[nH]1)NC(=O)[C@@H](CSC(C)(C)C)Cc1ccccc1)C(C)C` (stereo not given in full), at Renin, the IC50 came out at 4 nM.

As to `CCCCNC(=O)[C@@H](CC(O)[C@H](CC1CCCCC1)NC(=O)[C@H](Cc1cnc[nH]1)NC(=O)C(Cc1ccccc1)CP(=O)(OCC)OCC)C(C)C` (stereo not given in full), the IC50 against Renin was 4 nM.
